Experimental data as given in ChEMBL document CHEMBL2346629, “Discovery and characterization of novel allosteric FAK inhibitors” (Eur J Med Chem, 2013).

Experiments:
[1] = biological target: T1, Protein-tyrosine kinase 2-beta (Homo sapiens, UniProt Q14289); assay: Inhibition of human 6His-tagged unphosphorylated PYK2 (1 to 967) using Poly-(GT)-biotin as substrate by AlphaScreen assay in presence of [gamma-33P]ATP
[2] = biological target: T1, Protein-tyrosine kinase 2-beta; assay: Inhibition of human GST-tagged phosphorylated full length PYK2 (1 to 967) using Poly-(GT)-biotin as substrate by HTRF analysis in presence of [gamma-33P]ATP
[3] = Inhibition of PDGFRa D824V mutant (unknown origin) using [gamma-33P]ATP; design: species or system Homo sapiens
[4] = biological target: Tyrosine-protein kinase Yes (Homo sapiens, UniProt P07947); assay: Inhibition of YES (unknown origin) using [gamma-33P]ATP
How it was run: (§1)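 Radiometric kinase profiling service covering 288 kinases (261 wild-type, 27 mutant). Inhibition was read as incorporation from [γ-³³P]ATP.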

[5] = biological target: Mast/stem cell growth factor receptor Kit (Homo sapiens, UniProt P10721, D816V); assay: Inhibition of c-Kit D816V mutant (unknown origin) using [gamma-33P]ATP; how it was run: as §1
[6] = biological target: Mitogen-activated protein kinase kinase kinase 9 (Homo sapiens, UniProt P80192); assay: Inhibition of MLK1 (unknown origin) using [gamma-33P]ATP; how it was run: as §1
[7] = biological target: Mitogen-activated protein kinase kinase kinase kinase 4 (Homo sapiens, UniProt O95819); assay: Inhibition of HGK (unknown origin) using [gamma-33P]ATP; how it was run: as §1
[8] = biological target: Myosin light chain kinase, smooth muscle (Homo sapiens, UniProt Q15746); assay: Inhibition of MLCK (unknown origin) using [gamma-33P]ATP; how it was run: as §1
[9] = biological target: Mitogen-activated protein kinase kinase kinase kinase 2 (Homo sapiens, UniProt Q12851); assay: Inhibition of GCK (unknown origin) using [gamma-33P]ATP; how it was run: as §1
[10] = biological target: Tyrosine-protein kinase Fgr (Homo sapiens, UniProt P09769); assay: Inhibition of FGR (unknown origin) using [gamma-33P]ATP
How it was run: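 Reaction Biology HotSpot radiometric profiling panel of 288 kinases (261 wild-type, 27 mutant). Kinase activity was read out by incorporation of [γ-33P]ATP.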

[11] = biological target: Tyrosine-protein kinase Fyn (Homo sapiens, UniProt P06241); assay: Inhibition of FYN (unknown origin) using [gamma-33P]ATP; how it was run: as §1
[12] = biological target: Serine/threonine-protein kinase Chk2 (Homo sapiens, UniProt O96017); assay: Inhibition of CHK2 (unknown origin) using [gamma-33P]ATP
How it was run: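 Radiometric profiling across 288 kinases (261 wild-type, 27 mutant), run as an outsourced service. Inhibition read out as [gamma-33P]ATP incorporation into substrate.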

Focal adhesion kinase 1 [13] = biological target: T2, Focal adhesion kinase 1 (Homo sapiens, UniProt Q05397); assay: Inhibition of human FLAG-tagged unphosphorylated full length FAK expressed in baculovirus expression system incubated for 60 mins prior to 1000 uM of ATP addition by AlphaScreen assay
Focal adhesion kinase 1 [14] = biological target: T2, Focal adhesion kinase 1; assay: Inhibition of human FLAG-tagged unphosphorylated full length FAK expressed in baculovirus expression system incubated for 5 mins prior to 1000 uM of ATP addition by AlphaScreen assay
Focal adhesion kinase 1 [15] = biological target: T2, Focal adhesion kinase 1; assay: Inhibition of human FLAG-tagged unphosphorylated full length FAK expressed in baculovirus expression system incubated for 60 mins prior to 0.5 uM of ATP addition by AlphaScreen assay
Focal adhesion kinase 1 [16] = biological target: T2, Focal adhesion kinase 1; assay: Inhibition of human FLAG-tagged unphosphorylated full length FAK expressed in baculovirus expression system incubated for 5 mins prior to 0.5 uM ATP addition by AlphaScreen assay
Focal adhesion kinase 1 [17] = biological target: T2, Focal adhesion kinase 1; assay: Inhibition of human GST-tagged phosphorylated full length FAK incubated for 60 mins prior to 1000 uM of ATP addition by HTRF analysis
Focal adhesion kinase 1 [18] = biological target: T2, Focal adhesion kinase 1; assay: Inhibition of human GST-tagged phosphorylated full length FAK incubated for 5 mins prior to 1000 uM of ATP addition by HTRF analysis
Focal adhesion kinase 1 [19] = biological target: T2, Focal adhesion kinase 1; assay: Inhibition of human GST-tagged phosphorylated full length FAK incubated for 60 mins prior to 0.5 uM of ATP addition by HTRF analysis
Focal adhesion kinase 1 [20] = biological target: T2, Focal adhesion kinase 1; assay: Inhibition of human GST-tagged phosphorylated full length FAK incubated for 5 mins prior to 0.5 uM of ATP addition by HTRF analysis
Focal adhesion kinase 1 [21] = biological target: T2, Focal adhesion kinase 1
Focal adhesion kinase 1 [22] = biological target: T2, Focal adhesion kinase 1; remark: listed apart in the source
Focal adhesion kinase 1 [23] = biological target: T2, Focal adhesion kinase 1; remark: listed apart in the source
Focal adhesion kinase 1 [24] = biological target: T2, Focal adhesion kinase 1; remark: listed apart in the source

T2 sequence (Q05397 whole entry): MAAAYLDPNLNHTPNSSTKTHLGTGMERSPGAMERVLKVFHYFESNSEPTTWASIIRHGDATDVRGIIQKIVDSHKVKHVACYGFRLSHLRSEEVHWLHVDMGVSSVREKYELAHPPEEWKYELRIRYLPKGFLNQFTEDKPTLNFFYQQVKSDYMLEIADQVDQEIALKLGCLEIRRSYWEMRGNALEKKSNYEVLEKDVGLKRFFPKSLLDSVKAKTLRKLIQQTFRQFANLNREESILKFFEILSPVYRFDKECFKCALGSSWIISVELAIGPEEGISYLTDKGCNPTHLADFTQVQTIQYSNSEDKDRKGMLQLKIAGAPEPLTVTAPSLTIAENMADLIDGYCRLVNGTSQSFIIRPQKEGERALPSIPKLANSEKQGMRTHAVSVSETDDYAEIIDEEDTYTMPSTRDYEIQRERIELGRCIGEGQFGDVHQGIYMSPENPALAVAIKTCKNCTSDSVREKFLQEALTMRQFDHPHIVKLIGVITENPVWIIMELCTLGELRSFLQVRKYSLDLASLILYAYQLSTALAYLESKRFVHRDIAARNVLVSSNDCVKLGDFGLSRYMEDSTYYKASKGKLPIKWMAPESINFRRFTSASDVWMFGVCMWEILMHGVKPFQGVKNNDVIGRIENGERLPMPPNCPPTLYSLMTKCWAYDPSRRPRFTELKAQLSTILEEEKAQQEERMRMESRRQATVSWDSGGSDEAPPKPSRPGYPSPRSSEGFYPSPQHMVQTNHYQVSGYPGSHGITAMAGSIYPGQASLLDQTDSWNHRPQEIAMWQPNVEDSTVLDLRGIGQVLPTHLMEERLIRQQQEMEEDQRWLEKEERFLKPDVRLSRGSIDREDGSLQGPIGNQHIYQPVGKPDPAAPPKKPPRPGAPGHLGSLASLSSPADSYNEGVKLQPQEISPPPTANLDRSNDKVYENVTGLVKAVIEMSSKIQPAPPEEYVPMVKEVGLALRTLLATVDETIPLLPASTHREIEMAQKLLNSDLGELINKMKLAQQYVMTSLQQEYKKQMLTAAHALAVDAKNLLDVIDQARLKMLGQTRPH
Sequence of Tyrosine-protein kinase Fgr (P09769 whole entry): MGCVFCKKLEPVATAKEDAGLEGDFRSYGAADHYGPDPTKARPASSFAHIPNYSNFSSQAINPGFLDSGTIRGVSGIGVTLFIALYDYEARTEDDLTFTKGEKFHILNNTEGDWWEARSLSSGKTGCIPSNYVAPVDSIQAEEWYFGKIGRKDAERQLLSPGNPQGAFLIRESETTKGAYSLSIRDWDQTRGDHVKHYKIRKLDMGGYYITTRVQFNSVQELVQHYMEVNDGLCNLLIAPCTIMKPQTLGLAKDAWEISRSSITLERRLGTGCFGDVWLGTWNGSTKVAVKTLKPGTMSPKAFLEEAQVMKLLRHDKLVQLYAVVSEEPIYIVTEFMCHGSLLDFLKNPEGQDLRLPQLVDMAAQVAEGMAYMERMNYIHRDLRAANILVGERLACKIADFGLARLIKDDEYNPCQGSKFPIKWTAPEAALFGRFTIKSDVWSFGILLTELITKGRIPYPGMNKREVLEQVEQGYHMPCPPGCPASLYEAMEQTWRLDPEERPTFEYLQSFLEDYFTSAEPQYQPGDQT
T1 sequence (Q14289 whole entry): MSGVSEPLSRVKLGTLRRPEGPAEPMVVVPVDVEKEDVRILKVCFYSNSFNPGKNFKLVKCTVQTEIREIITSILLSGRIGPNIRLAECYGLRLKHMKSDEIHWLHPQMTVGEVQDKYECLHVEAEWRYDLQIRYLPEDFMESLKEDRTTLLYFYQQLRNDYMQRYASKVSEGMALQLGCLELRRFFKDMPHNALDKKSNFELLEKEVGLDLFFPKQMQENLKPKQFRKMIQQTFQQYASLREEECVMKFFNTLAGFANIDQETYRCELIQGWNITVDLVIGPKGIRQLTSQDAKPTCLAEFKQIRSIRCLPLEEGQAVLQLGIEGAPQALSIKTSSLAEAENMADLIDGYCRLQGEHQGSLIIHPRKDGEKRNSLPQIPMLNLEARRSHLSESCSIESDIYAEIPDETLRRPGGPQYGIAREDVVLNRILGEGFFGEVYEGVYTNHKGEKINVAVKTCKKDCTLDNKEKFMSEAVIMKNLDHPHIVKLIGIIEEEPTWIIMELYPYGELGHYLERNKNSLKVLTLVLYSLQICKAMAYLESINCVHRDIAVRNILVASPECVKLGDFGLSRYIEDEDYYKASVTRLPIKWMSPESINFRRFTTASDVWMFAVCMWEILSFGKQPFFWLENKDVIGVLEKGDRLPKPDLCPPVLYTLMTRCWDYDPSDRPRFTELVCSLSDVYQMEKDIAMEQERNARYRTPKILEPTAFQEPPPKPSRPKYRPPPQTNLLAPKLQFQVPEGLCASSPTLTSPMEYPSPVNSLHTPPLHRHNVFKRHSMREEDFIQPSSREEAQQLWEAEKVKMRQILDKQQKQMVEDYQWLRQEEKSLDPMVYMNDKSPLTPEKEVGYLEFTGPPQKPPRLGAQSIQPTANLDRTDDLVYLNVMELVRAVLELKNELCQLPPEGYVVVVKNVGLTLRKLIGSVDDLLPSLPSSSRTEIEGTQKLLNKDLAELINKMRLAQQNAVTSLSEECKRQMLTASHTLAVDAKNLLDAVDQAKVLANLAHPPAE
Sequence of Mitogen-activated protein kinase kinase kinase kinase 2 (Q12851 whole entry): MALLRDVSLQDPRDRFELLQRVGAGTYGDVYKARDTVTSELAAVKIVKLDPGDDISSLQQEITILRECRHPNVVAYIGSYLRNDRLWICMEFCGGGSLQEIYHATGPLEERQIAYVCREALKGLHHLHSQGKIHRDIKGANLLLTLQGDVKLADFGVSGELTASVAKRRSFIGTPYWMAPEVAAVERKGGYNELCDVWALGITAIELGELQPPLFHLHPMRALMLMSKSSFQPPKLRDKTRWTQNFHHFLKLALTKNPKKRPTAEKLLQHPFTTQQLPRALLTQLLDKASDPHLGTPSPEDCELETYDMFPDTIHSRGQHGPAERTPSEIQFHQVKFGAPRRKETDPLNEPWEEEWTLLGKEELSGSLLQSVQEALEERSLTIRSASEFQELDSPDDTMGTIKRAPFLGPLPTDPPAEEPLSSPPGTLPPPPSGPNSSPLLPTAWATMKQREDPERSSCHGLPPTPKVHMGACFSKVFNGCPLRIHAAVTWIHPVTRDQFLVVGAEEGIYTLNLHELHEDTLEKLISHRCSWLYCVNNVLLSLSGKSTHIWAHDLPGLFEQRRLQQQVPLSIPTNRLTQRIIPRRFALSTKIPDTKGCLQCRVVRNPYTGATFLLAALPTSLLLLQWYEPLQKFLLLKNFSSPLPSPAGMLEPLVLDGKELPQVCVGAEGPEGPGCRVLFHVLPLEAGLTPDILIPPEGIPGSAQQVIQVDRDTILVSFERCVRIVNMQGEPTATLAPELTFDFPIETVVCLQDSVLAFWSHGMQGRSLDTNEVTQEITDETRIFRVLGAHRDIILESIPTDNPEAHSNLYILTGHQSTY
Sequence of Mitogen-activated protein kinase kinase kinase kinase 4 (O95819 whole entry): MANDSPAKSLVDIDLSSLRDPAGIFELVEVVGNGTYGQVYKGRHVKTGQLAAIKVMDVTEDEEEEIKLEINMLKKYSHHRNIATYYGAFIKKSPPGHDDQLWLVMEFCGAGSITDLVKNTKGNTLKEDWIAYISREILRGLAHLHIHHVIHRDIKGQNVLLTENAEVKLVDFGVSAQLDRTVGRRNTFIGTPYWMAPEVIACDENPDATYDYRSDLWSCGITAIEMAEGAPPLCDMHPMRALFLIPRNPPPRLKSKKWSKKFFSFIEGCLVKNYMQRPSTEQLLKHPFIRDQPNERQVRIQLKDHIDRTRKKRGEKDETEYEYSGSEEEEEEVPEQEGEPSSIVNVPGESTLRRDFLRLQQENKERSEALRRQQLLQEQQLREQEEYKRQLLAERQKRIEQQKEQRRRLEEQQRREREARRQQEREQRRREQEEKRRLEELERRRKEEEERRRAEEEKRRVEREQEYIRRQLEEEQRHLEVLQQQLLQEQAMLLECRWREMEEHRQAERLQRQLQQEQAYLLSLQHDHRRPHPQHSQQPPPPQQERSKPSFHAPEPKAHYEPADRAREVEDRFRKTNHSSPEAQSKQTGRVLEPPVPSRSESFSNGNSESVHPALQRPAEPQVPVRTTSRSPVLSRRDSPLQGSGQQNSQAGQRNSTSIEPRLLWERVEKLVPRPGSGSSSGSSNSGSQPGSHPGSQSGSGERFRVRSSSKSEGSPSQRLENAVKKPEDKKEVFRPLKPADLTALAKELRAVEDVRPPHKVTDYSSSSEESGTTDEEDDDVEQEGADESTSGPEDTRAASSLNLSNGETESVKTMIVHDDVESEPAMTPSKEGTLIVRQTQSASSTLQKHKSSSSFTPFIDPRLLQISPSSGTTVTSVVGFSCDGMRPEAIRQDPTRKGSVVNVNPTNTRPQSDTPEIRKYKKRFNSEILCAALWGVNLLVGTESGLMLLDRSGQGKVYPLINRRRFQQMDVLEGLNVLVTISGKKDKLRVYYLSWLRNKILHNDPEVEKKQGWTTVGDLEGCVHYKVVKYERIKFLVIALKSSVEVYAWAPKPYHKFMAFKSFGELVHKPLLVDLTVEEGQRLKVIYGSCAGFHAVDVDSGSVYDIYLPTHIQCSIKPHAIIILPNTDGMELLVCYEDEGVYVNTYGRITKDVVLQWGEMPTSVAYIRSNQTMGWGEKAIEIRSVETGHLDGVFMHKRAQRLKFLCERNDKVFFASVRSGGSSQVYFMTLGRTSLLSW

| Structure (SMILES) | IC50 [4] | IC50 [5] | IC50 [6] | IC50 [7] | IC50 [8] | IC50 [9] | IC50 [10] | IC50 [11] | IC50 [12] | further results |
| --- | --- | --- | --- | --- | --- | --- | --- | --- | --- | --- |
| CCc1ccc(-c2ccc3c(c2)-c2c(cnn2CC)S(=O)(=O)N3C)cc1 | > 10 µM | > 10 µM | > 10 µM | > 10 µM | > 10 µM | > 10 µM | > 10 µM | > 10 µM | > 10 µM | IC50 [1]: > 30 µM; IC50 [2]: > 30 µM; IC50 [3]: > 10 µM; IC50 (Focal adhesion kinase 1 [13]): 3.2 µM; IC50 (Focal adhesion kinase 1 [14]): > 10 µM; IC50 (Focal adhesion kinase 1 [15]): 3.2 µM; IC50 (Focal adhesion kinase 1 [16]): > 10 µM; IC50 (Focal adhesion kinase 1 [17]): > 30 µM; IC50 (Focal adhesion kinase 1 [18]): > 30 µM; IC50 (Focal adhesion kinase 1 [19]): > 30 µM; IC50 (Focal adhesion kinase 1 [20]): > 30 µM; IC50 (Focal adhesion kinase 1 [21]): 1 µM; IC50 (Focal adhesion kinase 1 [22]): 3 µM; IC50 (Focal adhesion kinase 1 [23]): 1.3 µM; IC50 (Focal adhesion kinase 1 [24]): 1.6 µM |
| CCc1ccc(-c2ccc3c(c2)-c2n[nH]cc2S(=O)(=O)N3C)cc1 | 1.8 µM | 2.8 µM | 0.37 µM | 1.6 µM | 4 µM | 3 µM | 1.9 µM | 2.8 µM | 3.4 µM |  |
